From PubChem BioAssay
Sampled rows, rich in hits. Any-hit rate of the full collection: about 4.2%.
SENP1 FRET inh = human SENP1 catalytic domain inhibitors, primary screen, biochemical, FRET, uHTS; inhibition, % at 10 µM; Sentrin-specific protease 1 (Homo sapiens), Q9P0U3; recombinant SENP1 catalytic domain, CyPet-SUMO1-YPet FRET cleavage; AID 624204, 2012; 360,000 compounds, 0.21% hits;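 active = inhibition at least 30% at 10 µM, raw YFP signal under a set limit, fluorescence ratio 0.5 to 1.5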
Target sequence (Q9P0U3 419-644 limits assumed): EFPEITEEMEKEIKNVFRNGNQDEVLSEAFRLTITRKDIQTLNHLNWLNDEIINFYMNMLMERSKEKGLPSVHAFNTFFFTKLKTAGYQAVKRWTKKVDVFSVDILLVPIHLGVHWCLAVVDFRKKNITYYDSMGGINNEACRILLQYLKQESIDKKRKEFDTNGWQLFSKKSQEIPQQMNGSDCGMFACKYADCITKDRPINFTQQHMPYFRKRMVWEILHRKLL
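Assay system – human recombinant His6-tagged SENP1 catalytic domain enzyme · Input – SENP1 enzyme, 20 pM final · Buffer or medium – Tris pH 8 buffer plus EDTA, NaCl, BME, BSA, NP40, catalase · Schedule – 50 min reaction at room temperature · Technique – FRET read of cyan and yellow fluorescence · Control set – no-enzyme wells low, DMSO-plus-enzyme wells high control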
HDAC3 inh = HDAC3 deacetylase inhibitors, primary screen, biochemical, fluorescence, cell-free homogeneous | Histone deacetylase 3 (Homo sapiens), O15379 | recombinant HDAC3, fluorogenic peptide/trypsin coupled | inhibition, % at 8.3 µM | 320,000 compounds, 0.15% hits | AID 2718, 2010; in the data active = inhibition above about 26%, passing the limit was not always enough
AHR act = AHR activators, primary screen, cell-based, luminescence, luciferase reporter, human; AID 2796, 2010; 320,000 compounds, 2.5% hits; activation, % at 5 µM; AHR-responsive luciferase reporter cells; Aryl hydrocarbon receptor (Homo sapiens), P35869; in the data active = activation above about 47%
GAA850 FXN act = FXN promoter activators, primary screen, cell-based, luciferase luminescence, HEK293 lucGAA850; activation, % at 6 µM; 360,000 compounds, 0.56% hits; AID 540364, 2011; HEK293 lucGAA850 FXN promoter luciferase reporter, 24 h; percent of 10 µM SAHA response;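 active = activation above the average of all compounds screened plus 3 SD, cutoff fixed separately per campaign, cut at about 7.5% in these data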
PfM18AAP inh-1 = PfM18AAP inhibitors, malaria aminopeptidase, primary screen, biochemical, QFRET, recombinant enzyme | H-Glu-NHMec fluorogenic cleavage | inhibition, % at 7.35 µM | 290,000 compounds, 1.2% hits;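 active = inhibition above the campaign mean inhibition over all tested compounds plus 3 SD, cut at about 28% in these data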
CTSL1 counter-1 = Fasciola hepatica cathepsin L1 inhibitors, primary screen, counter-screen for PFM18AAP inhibitor project, biochemical, QFRET, fluorogenic peptide substrate | recombinant F. hepatica cathepsin L1, Z-Leu-Arg-MCA fluorescence | inhibition, % at 5.96 µM | 300,000 compounds, 0.49% hits | AID 1906, 2009;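 active = inhibition above the mean of all tested compounds plus 3 SD, set per screening campaign, cut at about 17% in these data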
PfM18AAP inh-2 = PfM18AAP inhibitors, malaria aminopeptidase, confirmation, biochemical, QFRET, recombinant enzyme, triplicate | shares compounds with PfM18AAP inh-1 | inhibition, % at 7.35 µM | H-Glu-NHMec fluorogenic cleavage | AID 2170, 2009 | 2,400 compounds, 28% hits;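 active = mean inhibition over replicate wells above the hit cutoff set for the earlier primary screen, cut at about 29% in these data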
CTSL1 counter-2 = cathepsin L1 inhibitors, retest, confirmation, counter-screen for PFM18AAP inhibitor project, biochemical, QFRET, triplicate; inhibition, % at 5.96 µM; 2,400 tested, under 10 active; shares compounds with PfM18AAP inh-1; purified cathepsin L1, Z-Leu-Arg-MCA fluorescence; AID 2178, 2009;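 active = average inhibition across replicates above the hit cutoff set in the earlier primary screen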
Target sequence (P07711 whole entry, looked up): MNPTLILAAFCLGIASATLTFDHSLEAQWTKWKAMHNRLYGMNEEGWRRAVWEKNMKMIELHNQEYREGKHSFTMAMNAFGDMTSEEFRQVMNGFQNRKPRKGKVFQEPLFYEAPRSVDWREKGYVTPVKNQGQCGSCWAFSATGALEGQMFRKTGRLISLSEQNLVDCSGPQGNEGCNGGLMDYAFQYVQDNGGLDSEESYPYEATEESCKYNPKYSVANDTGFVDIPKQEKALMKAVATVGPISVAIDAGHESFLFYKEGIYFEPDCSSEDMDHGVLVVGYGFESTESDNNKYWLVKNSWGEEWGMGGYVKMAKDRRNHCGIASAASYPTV
A number is an active result; . = inactive; / = no result given.

SMILES	SENP1 FRET inh	HDAC3 inh	AHR act	GAA850 FXN act	PfM18AAP inh-1	CTSL1 counter-1	PfM18AAP inh-2	CTSL1 counter-2
CN(C)c1ccc(C(=O)NNC(=O)Nc2ccccc2)cc1	.	.	.	.	55	.	31	.
CCCC(=O)N(c1ccc2oc(=O)sc2c1)S(=O)(=O)c1ccccc1	.	.	.	.	33	.	.	.
O=c1[nH]c(-c2ccncc2)nc2ccccc12	.	.	.	.	.	.	/	/
CC(=O)Nc1cccc(-c2csc(C(O)c3cccc(Cl)c3)n2)c1 (centres undefined)	.	/	/	.	/	/	/	/
CCCCC(=O)N(C)c1c(CC)nc2c(OCc3ccccc3C)cccn12	.	/	/	.	/	/	/	/
O=C(CCc1ccc(O)c(O)c1)N/N=C/c1cc2c(cc1[N+](=O)[O-])OCO2	.	.	/	.	76	/	51	.
Cc1cc(C)nc(SCCc2ccncc2)n1	.	/	.	.	50	.	.	.
CCOc1ccc2[nH]cc(C(=O)O)c(=O)c2c1	.	.	.	.	51	.	.	.
Cc1ccc2c(c1)C(c1ccncc1)=NNC(c1ccccc1)=N2	.	.	.	.	.	.	/	/
O=[N+]([O-])c1cc2c(cc1/C=N\NS(=O)(=O)c1ccccc1)OCO2	.	.	.	.	48	.	.	.
Cn1c(-c2cccc3ccccc23)n[nH]c1=S	.	.	.	.	37	.	.	.
Cc1c(Cl)cccc1NC(=S)Nn1cnnc1	.	.	.	.	76	.	76	.
COc1ccc(NC(=O)c2cccc(-c3ccc(O)cc3)c2)cn1	.	.	.	.	.	.	/	/
CCCNC(=O)C1(C)CCCN(C(=O)c2ccc(F)c(Cl)c2)C1 (centres undefined)	.	/	/	.	/	/	/	/
O=C(Cc1cnn(-c2ccccc2)c1)c1ccc(O)c(O)c1O	.	.	.	.	38	.	.	.
COc1ccc(NC(=O)c2cccc(N3C(=O)NC4CC3(C)Oc3ccccc34)c2)cc1 (centres undefined)	.	.	.	.	.	.	/	/
COc1ccc(/C=N/Nc2cc(C)nc(NS(=O)(=O)c3ccc(C)cc3)n2)cc1	.	.	.	.	.	.	/	/
S=c1nc(C2CCCCC2)n(-c2ccccc2)[nH]1	.	.	.	.	35	.	.	.
COc1ccc(-c2csc(NC(=O)C3CC(=O)N(Cc4ccccc4)C3)n2)cc1OC (centres undefined)	.	.	.	.	.	.	/	/
CC(=O)c1c(C)oc2ccc(NS(=O)(=O)c3ccc(O)c(C(=O)O)c3)cc12	.	.	.	.	.	.	/	/
Oc1ccc(-c2csc(Nc3ncccn3)n2)c(O)c1	.	.	.	.	.	.	/	/
CC(=O)Oc1cccc(C2C3=C(CC(C)(C)CC3=O)Nc3ccccc3N2C(C)=O)c1 (centres undefined)	.	.	.	.	.	.	/	/
CSCCC(NC(=O)C1CCC(C)CC1)C(=O)O (centres undefined)	.	.	.	.	.	.	/	/
CCOC(=O)C1=CCN(S(=O)(=O)c2ccccc2Cl)C1c1cccc(F)c1 (centres undefined)	.	/	/	/	/	/	/	/
CCn1nc(NS(=O)(=O)c2ccccc2)c2cc3ccccc3nc21	.	.	.	.	.	.	/	/
SMILES	SENP1 FRET inh	HDAC3 inh	AHR act	GAA850 FXN act	PfM18AAP inh-1	CTSL1 counter-1	PfM18AAP inh-2	CTSL1 counter-2
COC(=O)C1=C(C(=O)c2ccc(C)cc2)C(c2ccc(O)c(OC)c2)n2nnnc2N1 (centres undefined)	.	.	.	.	60	.	.	.
COC(=O)CN1C(c2ccc(OC)cc2)=Nc2ccc(Cl)cc2C1c1ccccc1 (centres undefined)	.	.	.	.	.	.	/	/
Cc1cc(C)c(-c2cc(C(=O)Nc3c(C)n(C)n(-c4ccccc4)c3=O)[nH]n2)c(O)c1	.	.	.	.	41	.	.	.
CC(C)OP(=O)(c1ccc(N(C)C)cc1)C(O)c1ccccc1 (centres undefined)	.	.	.	.	.	.	/	/
CCN(CC)C(=O)c1c(C)[nH]c(=S)c(C#N)c1-c1ccco1	.	.	.	.	56	.	.	.
Cc1[nH]c(=O)[nH]c(=O)c1S(=O)(=O)Nc1ccc(Br)cc1F	.	.	/	.	.	/	/	/
Cc1cccc(OCCCC(=O)NC(C)C)c1	.	.	.	.	.	.	/	/
O=C(CN1C(=O)/C(=C/c2ccco2)SC1=S)NC1CCS(=O)(=O)C1 (centres undefined)	.	.	.	.	39	.	.	.
CCCn1c(N/N=C(C)\C=C\c2ccccc2)nc2c1c(=O)[nH]c(=O)n2C	/	.	.	/	44	.	.	.
Cc1cc(C)nc(SCCC(=O)N(C)C)n1	.	.	.	.	39	.	.	.
CC(C)OCCCNC(=S)Nc1ccc(S(N)(=O)=O)cc1	.	.	.	.	49	.	.	.
CC1CCN(S(=O)(=O)c2nnc(NC(=O)c3ccccc3Br)s2)CC1	.	.	.	.	.	.	/	/
CN1CCN(c2ncnc3c2ncn3[C@H]2CN(Cc3ccc(Cl)cc3)C[C@@H](CO)O2)CC1	.	/	/	.	/	/	/	/
O=C(Nc1nc2ccccc2s1)c1ccc(F)cc1	.	.	.	.	.	.	/	/
CC(=O)N(c1ccc2oc(=O)sc2c1)S(=O)(=O)c1ccc(C(=O)O)cc1	.	.	.	.	46	.	.	.
COc1ccc(CNC(=O)Nc2nc(C(N)Cc3ccc(C(F)(F)F)cc3)cs2)cc1 (centres undefined)	.	/	/	.	/	/	/	/
Cc1ccc(NC(=O)/C(=C\c2ccc([N+](=O)[O-])cc2)NC(=O)c2ccccc2)cc1	.	.	.	.	.	.	/	/
COCCCNC(=S)NNC(=S)Nc1ccc(OC)cc1	.	.	.	.	49	.	.	.
Nn1c(Cc2cccc3ccccc23)n[nH]c1=S	.	.	.	.	32	.	.	.
COc1cc(C(=S)N2CCN(c3ccccc3Cl)CC2)cc(O)c1O	.	.	.	.	54	.	45	.
